DSG3 Ab inh: inhibitors of pemphigus antibody binding to human desmoglein-3; 310,000 compounds, 0.48% hits; P32926; AID 588358; DSG3-coupled beads, scFv-anti-DSG3-GFP binding, flow cytometry; hits give low values; binding (percent of control), % at 10 µM;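 active = binding more than 3 SD below its plate's average and above zero; inconclusive = below that plate limit but binding exactly zero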;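 also: hits lower antibody fragment binding to DSG3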
p-CIP stab down: p/CIP protein destabilization | Q05BA5 | F442A p/CIP-EGFP cells, EGFP fluorescence, 16 h | decrease of EGFP signal, % at 10 µM | 290,000 compounds, 0.01% hits;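 active = EGFP signal decrease of at least 30% at 10 µM or well 3 SD below plate mean, unless failing retest; inactive = the rest, including hits failing retest or dose response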
Runt-SMMHC FRET: Runt domain-CBFb-SMMHC interaction inhibition; 220,000 compounds, 0.74% hits; Cerulean-Runt/Venus-CBFb-SMMHC FRET ratio 530/480, 1 h; inhibition, % at 20 µM; Q01196+Q13951;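 active = mean inhibition across duplicate retests at 20 µM reaching about 50%, limit read from the data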;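 also: 0% = DMSO wells and 100% = wells with excess untagged CBFb-SMMHC; inhibitors lower the FRET ratio by blocking Runt binding to CBFb-SMMHC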
Runt-CBFb FRET: Runt domain-CBFb interaction inhibition. inhibition, % at 20 µM. Q01196+Q13951. 220,000 compounds, 0.46% hits. Cerulean-Runt/Venus-CBFb FRET ratio 530/480, 1 h;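 active = inhibition over about 50% at 20 µM in the single-dose screen, limit read from the data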;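 also: 0% = DMSO wells and 100% = excess unlabeled CBFb competitor control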
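Assay system: Cerulean-tagged RUNX1 Runt domain (FRET donor) fusion protein / Amount: 100 nM each of Venus-CBFb and Cerulean-Runt domain / Medium: Tris buffer pH 7.5 with salts and BSA / Also added: Venus-CBFb 100 nM / Schedule: 1 h complex formation plus 1 h compound treatment, room temperature / Signal: FRET fluorescence / Read-out: loss of energy transfer signal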
RanGTP-Imp inh: disruptors of Ran-importin-beta complex formation – biochemical, FRET, CFP-Ran, YFP-importin-beta, homogeneous, primary screen. 300,000 compounds, 1.1% hits. AID 2216. cell-free CFP-Ran/YFP-importin-beta FRET ratio. inhibition, % (no concentration beside the values);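 active = more than half of the replicate wells show a fall in the fluorescence ratio signal beyond about 16%, limit read from the data, passing the limit was not always enough; inconclusive = exactly half of the replicate wells pass the set limit; inactive = fewer than half of replicates pass the limit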;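 also: 0% = DMSO wells and 100% = Ran loaded with GDP instead of GTP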
Hck Nef HTS: blocks Nef-activated human Hck kinase | P08631 | Recombinant Hck-YEEI plus Nef, Z-Lyte FRET kinase assay | inhibition, % at 20 µM | 220,000 compounds, 0.68% hits;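 active = Hck-Nef kinase inhibition above about 50%, limit read from the data; inactive = inhibition below that limit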;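 also: 0% = DMSO with Hck plus Nef and 100% = Hck alone without Nef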
* hit, by the source's call; ? = inconclusive; · = no result shown. Shown are actives, neighbours in structure and some others; about 2.1% of the full set was active somewhere.

SMILES	DSG3 Ab inh	p-CIP stab down	Runt-SMMHC FRET	Runt-CBFb FRET	RanGTP-Imp inh	Hck Nef HTS
Cc1c(Cl)cccc1NS(=O)(=O)c1c(C(=O)N2CCOCC2)c(C)n(C)c1C	102	8	·	·	?	·
Cc1ccccc1OCC(=O)OCC(=O)NC1CCCCCC1	98	·	·	·	·	·
O=C1C(=O)N(CCN2CCOCC2)C(c2ccccn2)/C1=C(/O)c1ccc(F)cc1 (configuration not stated)	·	-2	4	5	19*	0
CC(=O)NS(=O)(=O)c1ccc(NC(=O)c2cc(-c3ccc(C)cc3)nc3ccccc23)cc1	100	1	2	-1	-5	1
COc1ccc(N2CCN(c3nc(=S)n(-c4ccccc4)c(C)c3C(C)=O)CC2)cc1	132	-27	-27	7	92*	1
O=C(CN1CC(=O)Nc2ccccc21)NCCc1ccc(Cl)cc1Cl	100	-14	1	·	-2	-4
COC(=O)CCC(C)C1CCC2C3CCC4CC(O)CCC4(C)C3CC(O)C12C (configuration not stated)	102	·	·	·	·	·
O=C(COC(=O)c1cc(=O)[nH]c2ccccc12)Nc1ccc(F)cc1	96	·	·	·	·	·
CCn1nc(C)cc1Nc1ccccc1	98	-3	-4	2	37*	-8
CCOc1ccc(N(CC(=O)NCCSCc2ccco2)S(=O)(=O)c2ccc(C)cc2)cc1	81*	12	·	·	6	·
COc1ccc2cc3c(N)nn(C(=O)c4cccc(F)c4)c3nc2c1	103	-10	-12	7	?	8
O=C(Cn1c2ccccc2c(=O)c2ccccc21)Nc1cccc(F)c1	86	2	63*	76*	60*	10
O=C(Nc1nc2ccc(S(=O)(=O)N3CCCCC3)cc2s1)c1ccncc1	·	1	-10	0	-1	1
COc1cccc(CNC(=O)C2Cc3ccccc3CN2C(C)=O)c1 (configuration not stated)	102	-8	·	·	-2	·
CN1CCc2c(sc(NC(=O)c3ccc(S(=O)(=O)N4CCCC4)cc3)c2C(N)=O)C1	·	-17	·	·	41*	·
CC1CC2=C(NC(=S)NC2c2cccc(F)c2)/C(=C/c2cccc(F)c2)C1 (configuration not stated)	84	-7	4	20	1	23
O=C(CN1CCN(Cc2ccc3c(c2)OCO3)CC1)N1CCc2[nH]c3ccccc3c2C1	·	-9	-10	-6	32*	3
CCOC(=O)c1sc(Nc2nc3c(OC)cccc3s2)cc1C	·	-19	92*	41	10	23
COC(=O)c1c(N)n(-c2ccc(NC(C)=O)cc2)c2nc3ccccc3nc12	·	1	74*	28	7	41
Nc1cccc2c1C(=O)N(C(=O)c1ccc(Cl)c(S(=O)(=O)N3CCCCCC3)c1)C2=O	116	-6	62*	-12	20*	-17
CC1(C)CC(=O)C(C(O)c2ccccc2)C(C)(C)N1 (configuration not stated)	72*	-7	·	·	0	·
Cc1ccc(N=Nc2c(N)n(-c3ccccc3)[nH]c2=O)cc1	-0.7*	-1	-4	-3	2	1
CN(C)CCCNc1c2c(nc3cc(-c4cccc(F)c4)nn13)CCC2	101	-39	2	0	27*	15
c1ccc(Cn2c(-c3cccs3)nc3nc4ccccc4nc32)cc1	·	-2	65*	23	?	1
CCOC(=O)/C=C1\SCC(=O)N1CC(=O)Nc1ccccc1OC(F)F	·	-2	-4	-3	150*	0
SMILES	DSG3 Ab inh	p-CIP stab down	Runt-SMMHC FRET	Runt-CBFb FRET	RanGTP-Imp inh	Hck Nef HTS
O=c1cc(-c2ccccc2)oc2cc(O)c(O)c(O)c12	97	·	·	·	·	·
N#Cc1cc2c(=O)n3ccccc3nc2n(CCN2CCOCC2)c1=O	·	2	143*	103*	·	·
COC(=O)C1=CN(C)C=C(C(=O)OC)C1c1ccccc1Cl	72	7	83*	5	87*	70*
N#CC1=C(N)N2C(=C(C#N)C1c1ccc(Br)cc1)Nc1ccccc12 (configuration not stated)	·	-12	60*	19	23*	7
CC(C)(C)[C@H]1COC(=O)[C@@H](Cc2ccc(F)cc2)CC/C=C/C[C@@H](CC(=O)N[C@@H](CO)Cc2ccccc2)C(=O)N1	102	·	·	·	·	·
O=C(/C=C/c1cccc(O)c1)c1ccc(N2CCOCC2)cc1	86	1	-12	1	-7	16
Oc1c(Cl)cc(CN2CCCCC2)c2cccnc12	?	-13	·	·	8	·
N#CC1=C2SCN(Cc3ccccc3)CN2C(=O)CC1c1ccc2c(c1)OCO2 (configuration not stated)	97	-2	24	29	?	0
O=C(COC(=O)/C=C/c1cccc(F)c1)Nc1ncccn1	83*	6	1	1	-2	5
COc1ccc(N(C)C(=O)CCC(=O)Nc2ccc3nc(N4CCOCC4)cc(C)c3c2)c(OC)c1	89*	-28	4	2	3	3
CCOC(=O)CCCSc1nc2sc3c(c2c(=O)[nH]1)CCC3	99	-5	1	0	?	6
CC(=O)Nc1cc(=O)c2cccnc2[nH]1	73*	·	·	·	·	·
Cc1ccc(S(=O)(=O)Nc2ncccn2)cc1	97	8	·	·	2	·
Clc1cccc(Cl)c1CSc1nnc(CN2CCOCC2)n1-c1ccccc1	108	-9	-3	2	0	1
O=C(CC(=O)Nc1cccc(F)c1)Nc1cccc(F)c1	122	3	·	·	-1	·
CCOc1ccc(NC(=O)c2cc(S(=O)(=O)N3CCCCC3)c[nH]2)cc1	80*	-17	·	·	-1	·
O=C(c1nc2n(n1)C(c1ccc(Cl)cc1)C=C(c1ccccc1)N2)N1CCOCC1 (configuration not stated)	91	-2	62*	-16	-67	-24
CCCCCn1c(=N)c(S(=O)(=O)c2ccc(Cl)cc2)cc2c(=O)n3cccc(C)c3nc21	106	-8	·	·	67*	·
c1ccc(CSc2ccc(-c3ccccn3)nn2)cc1	·	-3	1	-1	3	23
CCc1c(C)c(C#N)c2nc3ccccc3n2c1-n1nc(C)cc1C	99	-5	-63	-20	-4	0
Cc1ccc(C(=O)O)cc1NC(=S)NC(=O)c1ccc(-c2ccc(Cl)cc2)o1	95	-8	0	0	-1	56*

Assay outcomes deposited in PubChem by several laboratories.
